Assay results: ChEMBL document CHEMBL1126713, “Nonpeptide angiotensin II receptor antagonists. 1. Synthesis and in vitro structure-activity relationships of 4-[[[(1H-pyrrol-1-ylacetyl)amino]phenyl]methyl]imidazole derivatives as angiotensin II receptor antagonists” (J Med Chem, 1993)

How the values were obtained:
[1] = target: T1, Type-1 angiotensin II receptor B (Rattus norvegicus, UniProt P29089); test: Binding affinity against angiotensin II receptor type 1 (AT1) from rat liver.
T1 sequence (P29089 whole entry): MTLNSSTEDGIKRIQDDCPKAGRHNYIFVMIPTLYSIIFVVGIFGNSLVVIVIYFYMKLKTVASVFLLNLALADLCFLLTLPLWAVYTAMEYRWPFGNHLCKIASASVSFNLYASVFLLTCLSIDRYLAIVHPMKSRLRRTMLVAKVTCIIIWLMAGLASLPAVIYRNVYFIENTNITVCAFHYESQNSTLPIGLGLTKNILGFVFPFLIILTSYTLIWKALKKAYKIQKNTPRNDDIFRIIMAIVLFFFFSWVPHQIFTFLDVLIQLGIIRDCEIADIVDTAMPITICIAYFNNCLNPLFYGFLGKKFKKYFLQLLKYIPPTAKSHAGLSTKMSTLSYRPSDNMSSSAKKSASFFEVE
Outline: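 Compounds were added from DMSO at 100× the final concentration. Samples were filtered on glass-fiber filters presoaked in Tris pH 7.7 with bacitracin and scintillation-counted. Nonspecific binding used 10 μM saralasin. IC50 came from nonlinear mass-action fits of five or six doses or more (mean ± SEM).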

Oryctolagus cuniculus = species on record: Oryctolagus cuniculus; test: Inhibition of Angiotensin II induced contraction of isolated rabbit aortic rings; assay type: functional; settings: Aorta
Outline: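 Thoracic aortic rings, 4–5 mm, from New Zealand White rabbits (3–4 kg) were held in PSS at 37 °C under 95% O2/5% CO2, with isometric force recorded. Rings were equilibrated 1.5 h, primed with 122 mM KCl and given two 10^-8 M AII control contractions. Compound in DMSO was incubated 10 min before the AII concentration–response was repeated. IC50 is the concentration halving AII contraction relative to the averaged controls.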

[2] = target: T2, Type-1 angiotensin II receptor B (Rattus norvegicus) (UniProt P29089); test: Binding affinity against angiotensin II (AT1 receptor) from rat liver expressed as % inhibition at 10 e -7 M
T2 sequence (whole entry): T1 sequence (P29089 whole entry)

IC50 [1]	IC50 (Oryctolagus cuniculus)	inhibition [2]	SMILES
60 nM			CCc1nc2c(C)cc(C)nc2n1Cc1ccc(NC(=O)[C@H](Cc2ccccc2)n2cccc2C(=O)O)cc1
240 nM	14000 nM		CCCCc1nc(Cl)c(CC(=O)O)n1Cc1ccc(NC(=O)[C@H](Cc2ccccc2)n2ccc(C(=O)OCC)c2)cc1
8370 nM			CCCCc1nc(Cl)c(CO)n1Cc1ccc(NC(=O)Cn2cccc2C(=O)OC)cc1
80 nM	550 nM		CCCCc1nc(Cl)c(C(=O)O)n1Cc1ccc(NC(=O)[C@H](Cc2ccccc2)n2cccc2C(=O)O)cc1
670 nM			CCCCc1nc(Cl)c(C(=O)O)n1Cc1ccc(NC(=O)[C@H](Cc2cccs2)n2cccc2)cc1
1290 nM			CCCCc1nc(Cl)c(CC(=O)O)n1Cc1ccc(NC(=O)[C@H](Cc2ccccc2)n2cc(C#N)c3ccccc32)cc1
		11%	CCCCc1nc(Cl)c(C(=O)OC)n1Cc1ccc(NC(=O)[C@H](Cc2cccs2)n2cccc2C(=O)OC)cc1
1120 nM			CCCCc1nc(Cl)c(CO)n1Cc1ccc(NC(=O)[C@H](c2ccccc2)n2cccc2C(=O)OC)cc1
210 nM			CCCCc1nc(Cl)c(CCC(=O)OC)n1Cc1ccc(NC(=O)[C@H](Cc2ccccc2)n2cccc2C(=O)OC)cc1
500 nM			CCCCc1nc(Cl)c(CC(=O)OC)n1Cc1ccc(NC(=O)[C@H](Cc2ccccc2)n2cccc2C(=O)OC)cc1
930 nM			CCCCc1nc2c(C)cccc2n1Cc1ccc(NC(=O)[C@H](Cc2ccccc2)n2cccc2C(=O)O)cc1
2500 nM			CCCCc1nc(-n2cccc2)c(C(=O)OCC)n1Cc1ccc(NC(=O)[C@H](Cc2ccccc2)n2cccc2C(=O)O)cc1
		7.8%	CCCCc1nc(Cl)c(CC(=O)O)n1Cc1ccc(NC(=O)CCc2ccccc2)cc1
590 nM			CCCCc1nc(Cl)c(CO)n1Cc1ccc(NC(=O)[C@H](CCCC)n2cccc2C(=O)OC)cc1
210 nM			CCCCc1nc(Cl)c(CO)n1Cc1ccc(NC(=O)[C@H](Cc2ccccc2)n2cccc2C(=O)OC)cc1
20 nM	110 nM		CCCCc1ncc(C(=O)O)n1Cc1ccc(NC(=O)[C@H](Cc2ccccc2)n2cccc2C(=O)O)cc1
180 nM			CCCCc1nc(Cl)c(C(=O)O)n1Cc1ccc(NC(=O)[C@H](Cc2cccs2)n2cccc2C(=O)O)cc1
	520 nM		CCCCc1nc(Cl)c(CC(=O)O)n1Cc1ccc(NC(=O)[C@H](Cc2ccccc2)n2cccc2C(=O)O)cc1
2600 nM			CCCCc1nc(Cl)c(CO)n1Cc1ccc(NC(=O)C(C#N)Cc2ccccc2)cc1 (configuration not stated)
92 nM			CCCCc1nc(Cl)c(C(=O)O)n1Cc1ccc(-c2ccccc2C(=O)O)cc1
2600 nM			CCCCc1nc(Cl)c(CO)n1Cc1ccc(NC(=O)C(Cc2ccccc2)c2nn[nH]n2)cc1 (configuration not stated)

Continued, molecule first:

SMILES	IC50 [1]	IC50 (Oryctolagus cuniculus)	inhibition [2]
CCCCc1nc(Cl)c(CO)n1Cc1ccc(-c2ccccc2C(=O)O)cc1	300 nM		
CCCCc1nc(-n2cccc2)c(C(=O)O)n1Cc1ccc(NC(=O)[C@H](Cc2ccccc2)n2cccc2C(=O)O)cc1	340 nM		
CCCCc1nc(Cl)c(C(=O)OC)n1Cc1ccc(NC(=O)[C@H](Cc2cccs2)n2cccc2)cc1			2.5%
CCCCc1nc(Cl)c(CC(=O)O)n1Cc1ccc(NC(=O)[C@H](Cc2ccccc2)n2ccc(C(=O)OCC)c2C)cc1	140 nM		
CCCCc1nc(Cl)c(CO)n1Cc1ccc(NC(=O)C(=O)c2ccccc2)cc1	10900 nM		
CCCCc1nc(Cl)c(CC(=O)O)n1Cc1ccc(NC(=O)[C@H](Cc2cccs2)n2cccc2C(=O)O)cc1	24 nM		
CCCCc1nc(Cl)c(CC(=O)O)n1Cc1ccc(NC(=O)[C@H](Cc2ccccc2)n2c(C)ccc2C)cc1	370 nM		
CCCCc1nc(Cl)c(CC(=O)OC)n1Cc1ccc(NC(=O)[C@H](Cc2cccs2)n2cccc2C(=O)OC)cc1	800 nM		
CCCCc1ncc(C(=O)OC)n1Cc1ccc(NC(=O)[C@H](Cc2ccccc2)n2cccc2C(=O)OC)cc1			33%
CCc1nc2c(C)cc(C)nc2n1Cc1ccc(NC(=O)[C@H](Cc2ccccc2)n2cccc2C(=O)OC)cc1	330 nM		
CCCCc1nc(Cl)c(CC(=O)OC)n1Cc1ccc(NC(=O)[C@H](Cc2ccccc2)n2cccc2C)cc1			14.8%
CCCCc1nc(Cl)c(CC(=O)O)n1Cc1ccc(NC(=O)[C@H](Cc2ccccc2)n2cccc2)cc1	210 nM	6300 nM	
CCCCc1nc(Cl)c(CC(=O)O)n1Cc1ccc(NC(=O)[C@H](Cc2ccccc2)n2cccc2C)cc1	140 nM	6400 nM	
CCCCc1nc(Cl)c(CCC(=O)O)n1Cc1ccc(NC(=O)[C@H](Cc2ccccc2)n2cccc2C(=O)O)cc1	22 nM	220 nM	
CCCCc1nc(Cl)c(CO)n1Cc1ccc(NC(=O)[C@H](Cc2ccccc2)n2cccc2)cc1			8.1%
CCCCc1nc(Cl)c(C(=O)OC)n1Cc1ccc(NC(=O)[C@H](Cc2ccccc2)n2cccc2C(=O)OC)cc1			15%
CCCCc1nc(Cl)c(CC(=O)OC)n1Cc1ccc(NC(=O)[C@H](Cc2ccccc2)n2ccc(C(=O)OCC)c2)cc1			7.2%
CCCCc1nc(Cl)c(CC(=O)OC)n1Cc1ccc(NC(=O)[C@H](Cc2ccccc2)n2ccc(C(=O)OCC)c2C)cc1	1470 nM		
CCCCc1nc(Cl)c(CO)n1Cc1ccc(NC(=O)[C@H](Cc2ccccc2)n2cccc2C(=O)O)cc1	180 nM	17000 nM	
